Converted amounts (≈) assume the structure as drawn. The source made the active and inactive calls. No cut-off for these calls is given here.
Assays:
[1] = AUC (0 to 6 hrs) in Sprague-Dawley rat at 10 mg/kg, po administered as cassette dosing; assay type: ADME, organism-based; parameters: time < 6 hr, dose 10 mg/kg, route oral; settings: in vivo
[2] = target: T1, Interleukin-1 receptor-associated kinase 4 (Homo sapiens, UniProt Q9NWZ3); experiment: biochemical
T1 sequence (Q9NWZ3 whole entry): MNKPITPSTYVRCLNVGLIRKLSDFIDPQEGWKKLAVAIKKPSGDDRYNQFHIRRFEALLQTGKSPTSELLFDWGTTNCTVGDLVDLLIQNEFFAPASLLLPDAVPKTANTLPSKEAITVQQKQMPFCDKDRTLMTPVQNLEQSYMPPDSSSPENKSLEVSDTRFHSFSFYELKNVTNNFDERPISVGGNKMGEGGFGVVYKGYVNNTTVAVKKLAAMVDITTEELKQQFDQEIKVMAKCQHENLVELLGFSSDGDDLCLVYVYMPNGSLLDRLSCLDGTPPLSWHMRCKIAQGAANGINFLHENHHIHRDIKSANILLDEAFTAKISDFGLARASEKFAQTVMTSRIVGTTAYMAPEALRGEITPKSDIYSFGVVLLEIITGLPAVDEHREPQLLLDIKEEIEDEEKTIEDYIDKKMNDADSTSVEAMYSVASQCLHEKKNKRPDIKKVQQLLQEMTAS

[3] = Kinetic aqueous solubility of the compound in phosphate buffered saline at pH 7 at 25 degC after 24 hrs by HPLC/DAD method; assay type: physicochemical; settings: read-out: Kinetic_solubility
[4] = target: BDNF/NT-3 growth factors receptor (Homo sapiens) (UniProt Q16620); experiment: Inhibition of recombinant human TRKB at 10 uM relative to control
[5] = target: T2, Interleukin-1 receptor-associated kinase 4 (Homo sapiens) (UniProt Q9NWZ3); experiment: Inhibition of recombinant human IRAK4 at 10 uM relative to control
T2 sequence (whole entry): T1 sequence (Q9NWZ3 whole entry)

[6] = tested on: Rattus norvegicus; experiment: Antiinflammatory activity in Lewis rat peritonitis model assessed as reduction of TLR2 agonist PAM2CSK4-induced IFN-gamma production in plasma at 100 mg/kg, po administered 1 hr prior to PAM2CSK4 challenge measured after 3 hrs relative to vehicle-treated control; assay type: functional
Method in brief: (§1)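 Female Lewis rats (n = 9) dosed by oral gavage at 100 mg/kg. One hour later, TLR2 agonist PAM2CSK4 injected intraperitoneally. Plasma collected 3 h after injection for cytokine levels and drug exposure. Cytokines expressed relative to a vehicle-only group.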

[7] = tested on: Pgp; experiment: Apparent permeability across pig LLC-PK1 cells expressing human or mouse Pgp; assay type: ADME, cell-based, Sus scrofa
[8] = tested on: Rattus norvegicus; experiment: Antiinflammatory activity in Lewis rat peritonitis model assessed as reduction of TLR2 agonist PAM2CSK4-induced IL-6 production in plasma at 100 mg/kg, po administered 1 hr prior to PAM2CSK4 challenge measured after 3 hrs relative to vehicle-treated control; assay type: functional; method in brief: as §1
[9] = tested on: Rattus norvegicus; experiment: Antiinflammatory activity in Lewis rat peritonitis model assessed as reduction of TLR2 agonist PAM2CSK4-induced IL-1beta production in plasma at 100 mg/kg, po administered 1 hr prior to PAM2CSK4 challenge measured after 3 hrs relative to vehicle-treated control; assay type: functional; parameters: scale not given: the % may be the effect or the level left; method in brief: as §1
[10] = Plasma concentration in PAM2CSK4 challenged Lewis rat peritonitis model at 100 mg/kg, po administered 1 hr prior to PAM2CSK4 challenge measured after 3 hrs; assay type: ADME, organism-based; method in brief: as §1
[11] = target: T1, Interleukin-1 receptor-associated kinase 4; experiment: Inhibition of IRAK4 in human THP1-XBlue cells assessed as suppression of TLR4 agonist LPS-induced activation of NF-kappaB preincubated for 1 hr followed by LPS challenge measured after 5 hrs by secreted embryonic alkaline phosphatase reporter gene assay; assay type: cell-based, THP-1
[12] = tested on: Rattus norvegicus; experiment: Antiinflammatory activity in Lewis rat peritonitis model assessed as reduction of TLR2 agonist PAM2CSK4-induced TNF-alpha production in plasma at 100 mg/kg, po administered 1 hr prior to PAM2CSK4 challenge measured after 3 hrs relative to vehicle-treated control; assay type: functional; parameters: scale not given: the % may be the effect or the level left; method in brief: as §1
[13] = target: T2, Interleukin-1 receptor-associated kinase 4 (Homo sapiens); settings: 1 uM
[14] = tested on: Mus musculus; experiment: Antiinflammatory activity in CIA-MAB-50-induced BALB/c mouse arthritis model assessed as decrease in LPS-induced paw size at 100 mg/kg, po qd administered on day 3 to 10 post LPS challenge measured on day 10 relative to vehicle-treated control; assay type: functional, organism-based
Method in brief: (§2)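 BALB/c female mice given arthritogenic monoclonal antibody CIA-MAB-50 (2.5 mg) on day 0, then LPS booster (25 μg i.p.) on day 3. Oral gavage once daily on days 3–10; vehicle group received methylcellulose. Paw size measured on days 0, 3, 6, 8 and 10. Study ended on day 10, and day-10 paw size was compared with vehicle.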

[15] = Fraction unbound in rat plasma at 10 uM after 6 hrs by dialysis method; assay type: ADME, cell-free
[16] = tested on: Pgp; experiment: Activity at rat Pgp assessed as apparent permeability by cell-based assay; assay type: ADME; settings: not told
[17] = AUC (0 to 24 hrs) in mouse at 5 mg/kg, po; assay type: ADME, organism-based; parameters: dose 5 mg/kg, time < 24 hr, route oral; settings: in vivo
[18] = tested on: Rattus norvegicus; experiment: Antiinflammatory activity in Lewis rat peritonitis model assessed as reduction of TLR2 agonist PAM2CSK4-induced IL-8 production in plasma at 100 mg/kg, po administered 1 hr prior to PAM2CSK4 challenge measured after 3 hrs relative to vehicle-treated control; assay type: functional; parameters: scale not given: the % may be the effect or the level left; method in brief: as §1
[19] = AUC (0 to 8 hrs) in Sprague-Dawley rat at 10 mg/kg, po administered as cassette dosing; assay type: ADME, organism-based; parameters: dose 10 mg/kg, time < 8 hr, route oral; settings: in vivo
[20] = AUC (0 to 8 hrs) in Sprague-Dawley rat at 2 mg/kg, iv; assay type: ADME, organism-based; parameters: dose 2 mg/kg, time < 8 hr, route intravenous; settings: in vivo
[21] = Oral bioavailability in Sprague-Dawley rat at 10 mg/kg administered as cassette dosing; assay type: ADME, organism-based; settings: in vivo
[22] = target: Misshapen-like kinase 1 (Homo sapiens) (UniProt Q8N4C8); experiment: Inhibition of recombinant human MINK1 at 10 uM relative to control
[23] = Drug metabolism in rat hepatocytes assessed as monooxidized metabolite formation; assay type: ADME, cell-based, Hepatocyte
[24] = tested on: Mus musculus; experiment: Antiinflammatory activity in CIA-MAB-50-induced BALB/c mouse arthritis model assessed as decrease in LPS-induced paw size at 2 mg/kg, po qd administered on day 3 to 10 post LPS challenge measured on day 10 relative to vehicle-treated control; assay type: functional, organism-based; method in brief: as §2

Sequence of Misshapen-like kinase 1 (Homo sapiens) (Q8N4C8 whole entry, looked up): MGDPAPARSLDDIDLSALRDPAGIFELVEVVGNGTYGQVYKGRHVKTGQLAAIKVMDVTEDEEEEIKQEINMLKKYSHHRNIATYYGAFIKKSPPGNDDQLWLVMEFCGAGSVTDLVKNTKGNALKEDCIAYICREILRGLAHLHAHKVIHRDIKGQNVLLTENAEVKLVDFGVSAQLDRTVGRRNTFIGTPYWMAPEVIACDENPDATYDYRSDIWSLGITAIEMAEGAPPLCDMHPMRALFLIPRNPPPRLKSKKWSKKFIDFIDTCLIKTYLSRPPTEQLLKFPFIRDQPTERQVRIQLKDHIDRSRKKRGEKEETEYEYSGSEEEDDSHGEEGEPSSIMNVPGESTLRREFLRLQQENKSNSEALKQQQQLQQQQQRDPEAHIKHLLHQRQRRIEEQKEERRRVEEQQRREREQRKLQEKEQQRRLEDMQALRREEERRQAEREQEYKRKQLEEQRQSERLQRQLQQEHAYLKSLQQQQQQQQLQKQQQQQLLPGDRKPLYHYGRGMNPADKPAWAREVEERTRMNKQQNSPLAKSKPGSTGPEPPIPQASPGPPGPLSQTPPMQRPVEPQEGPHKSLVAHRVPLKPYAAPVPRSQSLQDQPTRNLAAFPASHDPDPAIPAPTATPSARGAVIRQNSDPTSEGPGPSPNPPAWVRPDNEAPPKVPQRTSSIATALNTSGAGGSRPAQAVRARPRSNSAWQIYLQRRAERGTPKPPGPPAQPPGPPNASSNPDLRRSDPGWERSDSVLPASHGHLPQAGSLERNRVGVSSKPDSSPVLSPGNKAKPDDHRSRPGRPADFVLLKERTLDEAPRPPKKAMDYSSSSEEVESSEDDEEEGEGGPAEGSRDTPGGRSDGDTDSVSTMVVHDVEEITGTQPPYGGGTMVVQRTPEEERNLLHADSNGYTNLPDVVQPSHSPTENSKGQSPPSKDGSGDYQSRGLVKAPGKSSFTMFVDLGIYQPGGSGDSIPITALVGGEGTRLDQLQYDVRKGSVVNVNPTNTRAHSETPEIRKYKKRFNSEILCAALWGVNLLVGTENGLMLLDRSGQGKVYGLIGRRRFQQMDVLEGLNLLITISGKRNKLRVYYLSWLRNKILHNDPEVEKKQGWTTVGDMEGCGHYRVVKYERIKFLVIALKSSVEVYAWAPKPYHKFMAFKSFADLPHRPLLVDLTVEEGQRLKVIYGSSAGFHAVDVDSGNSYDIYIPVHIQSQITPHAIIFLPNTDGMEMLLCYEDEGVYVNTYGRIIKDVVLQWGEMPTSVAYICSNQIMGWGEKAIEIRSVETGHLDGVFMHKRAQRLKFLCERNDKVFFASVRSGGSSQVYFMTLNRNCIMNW
Sequence of BDNF/NT-3 growth factors receptor (Homo sapiens) (Q16620 32-822 limits assumed): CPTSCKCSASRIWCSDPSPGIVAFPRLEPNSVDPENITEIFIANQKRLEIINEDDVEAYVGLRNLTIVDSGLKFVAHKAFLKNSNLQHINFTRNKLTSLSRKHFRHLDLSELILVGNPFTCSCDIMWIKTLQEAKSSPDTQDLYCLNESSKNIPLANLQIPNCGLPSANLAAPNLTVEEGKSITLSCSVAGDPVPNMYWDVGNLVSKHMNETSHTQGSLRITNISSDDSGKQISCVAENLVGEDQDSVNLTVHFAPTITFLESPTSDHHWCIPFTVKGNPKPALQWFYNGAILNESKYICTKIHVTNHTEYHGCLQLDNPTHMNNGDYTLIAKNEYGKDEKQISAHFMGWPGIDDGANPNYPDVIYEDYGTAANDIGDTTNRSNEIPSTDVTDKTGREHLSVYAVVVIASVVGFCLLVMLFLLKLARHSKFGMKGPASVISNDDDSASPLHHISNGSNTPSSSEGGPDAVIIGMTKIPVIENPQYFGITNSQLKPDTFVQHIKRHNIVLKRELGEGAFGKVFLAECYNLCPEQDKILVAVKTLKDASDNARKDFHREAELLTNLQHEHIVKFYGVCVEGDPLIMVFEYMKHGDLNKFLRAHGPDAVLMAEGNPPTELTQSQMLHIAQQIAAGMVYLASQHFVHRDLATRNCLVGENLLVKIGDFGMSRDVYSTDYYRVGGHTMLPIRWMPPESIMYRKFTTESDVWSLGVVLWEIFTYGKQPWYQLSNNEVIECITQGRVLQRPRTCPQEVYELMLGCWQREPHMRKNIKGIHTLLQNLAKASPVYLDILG

Structure (SMILES)	AUC(0-t) at 6 h [1]	IC50 [2]	solubility kinetic at 24 h [3]	further results
Cc1ccc(-n2nc(C3CCCCC3)cc2NC(=O)c2cnn3cccnc23)cc1		2400 nM	< 2 µM	
CS(=O)(=O)N1CCC(c2cc(NC(=O)c3cnn4cccnc34)n(-c3ccc(C4CC4)cc3F)n2)CC1		85 nM		
Cc1ccc(-n2nc(C3CCN(C)CC3)cc2NC(=O)c2cnn3cccnc23)cc1		150 nM	165 µM (≈ 68.6 µg/mL)	
Cc1ccc(-n2nc(-c3ccncc3)cc2NC(=O)c2cnn3cccnc23)cc1		61 nM	< 2 µM	
Cc1ccc(-n2nc(C3CC3)cc2NC(=O)c2cnn3cccnc23)cc1	2.37 µM·h	370 nM	99 µM (≈ 35.5 µg/mL)	
Cc1ccc(-n2nc(C3CCN(S(C)(=O)=O)CC3)cc2NC(=O)c2cnn3cccnc23)nc1		27 nM		inhibition [5]: > 80%; AUC(0-t) at 8 h [19]: 0.045 µM·h
Cc1ccc(-n2nc(C3CCNCC3)cc2NC(=O)c2cnn3cccnc23)cc1		80 nM	172 µM (≈ 69.1 µg/mL)	
COc1ccc(-c2cc(NC(=O)c3cnn4cccnc34)n(-c3ccc(C)cc3)n2)cc1OC		44 nM	< 2 µM	Drug metabolism [23]: metabolite_detected
Cc1ccc(-n2nc(C3CCN(C(C)C)CC3)cc2NC(=O)c2cnn3cccnc23)nc1		7 nM		
COc1ccc(-n2nc(C3CCN(S(C)(=O)=O)CC3)cc2NC(=O)c2cnn3cccnc23)cc1	0.43 µM·h	71 nM		
C[C@@H]1C[C@H]2[C@@H]3CCC4=CC(=O)C=C[C@]4(C)[C@@]3(F)[C@@H](O)C[C@]2(C)[C@@]1(O)C(=O)CO				Activity [24]: Active
Cc1ccc(-n2nc(C3CCN(C(N)=O)CC3)cc2NC(=O)c2cnn3cccnc23)cc1		220 nM		
Cc1cccc(-n2nc(C3CCN(S(C)(=O)=O)CC3)cc2NC(=O)c2cnn3cccnc23)c1		2100 nM		

Continued, in another order:

AUC(0-t) at 6 h [1]	IC50 [2]	solubility kinetic at 24 h [3]	Structure (SMILES)	further results
0.44 µM·h	99 nM	< 2 µM	Cc1ccc(-n2nc(-c3cccnc3)cc2NC(=O)c2cnn3cccnc23)cc1	
19.3 µM·h	67 nM	< 2 µM	Cc1ccc(-n2nc(C3CCN(S(C)(=O)=O)CC3)cc2NC(=O)c2cnn3cccnc23)cc1	inhibition [4]: > 80%; inhibition [5]: > 80%; Activity [6]: inactive; Papp [7]: 31 ×10⁻⁶ cm/s; Activity [8]: inactive; Activity [9]: 28%; concentration at 3 h [10]: 2660 nM; IC50 [11]: 2400 nM; Activity [12]: 21%
	5 nM		Cc1ccc(-n2nc(N3CCN(C)CC3)cc2NC(=O)c2cnn3cccnc23)nc1	inhibition [13]: > 80%; Activity [14]: Active; Activity [6]: 30%; Activity [8]: 85%; Activity [9]: 28%; fraction unbound at 6 h, 10 µM [15]: 0.21; Papp [16]: 32 ×10⁻⁶ cm/s; AUC(0-t) at 24 h [17]: 2.3 µM·h; Activity [18]: 34%; AUC(0-t) at 8 h [19]: 1.7 µM·h; AUC(0-t) at 8 h [20]: 1.29 µM·h; IC50 [11]: 83 nM; Activity [12]: 32%; bioavailability [21]: 28%
	2 nM		Cc1ccc(-n2nc(N3CCN(S(C)(=O)=O)CC3)cc2NC(=O)c2cnn3cccnc23)nc1	AUC(0-t) at 8 h [19]: 8.9 µM·h
	170 nM	< 2 µM	COc1ccc(-c2cc(NC(=O)c3cnn4cccnc34)n(-c3ccc(C)cc3)n2)cc1	inhibition [5]: > 80%; inhibition [22]: > 80%
5.26 µM·h	59 nM		CS(=O)(=O)N1CCC(c2cc(NC(=O)c3cnn4cccnc34)n(-c3ccc(C4CC4)cc3)n2)CC1	
0.28 µM·h	47 nM	170 µM (≈ 75.4 µg/mL)	Cc1ccc(-n2nc(C3CCN(C(C)C)CC3)cc2NC(=O)c2cnn3cccnc23)cc1	
1.39 µM·h	390 nM	< 2 µM	COc1cc(-c2cc(NC(=O)c3cnn4cccnc34)n(-c3ccc(C)cc3)n2)ccn1	
	280 nM		CS(=O)(=O)N1CCC(c2cc(NC(=O)c3cnn4cccnc34)n(-c3ccccc3)n2)CC1	
0.71 µM·h	180 nM	163 µM (≈ 72.3 µg/mL)	CC(=O)N1CCC(c2cc(NC(=O)c3cnn4cccnc34)n(-c3ccc(C)cc3)n2)CC1	
11.8 µM·h	40 nM		Cc1ccc(-n2nc(C3CCN(S(C)(=O)=O)CC3)cc2NC(=O)c2cnn3cccnc23)c(F)c1	
	690 nM	< 3 µM	Cc1ccc(-n2nc(-c3ccccc3)cc2NC(=O)c2cnn3cccnc23)cc1	
0.45 µM·h	410 nM	24 µM (≈ 9.66 µg/mL)	Cc1ccc(-n2nc(C3CCOCC3)cc2NC(=O)c2cnn3cccnc23)cc1	
	310 nM	3 µM (≈ 1.28 µg/mL)	COc1ccc(-c2cc(NC(=O)c3cnn4cccnc34)n(-c3ccc(C)cc3)n2)cn1	
	20 nM		CS(=O)(=O)N1CCC(c2cc(NC(=O)c3cnn4cccnc34)n(-c3ccc(C4CC4)cn3)n2)CC1	AUC(0-t) at 8 h [19]: 1.9 µM·h
	180 nM		Cc1cnc(-n2nc(C3CCN(S(C)(=O)=O)CC3)cc2NC(=O)c2cnn3cccnc23)nc1	
	13 nM		CC(C)N1CCC(c2cc(NC(=O)c3cnn4cccnc34)n(-c3ccc(C4CC4)cc3F)n2)CC1	AUC(0-t) at 8 h [19]: 1.11 µM·h
